Laboratory results reported in ChEMBL document CHEMBL3046278, “Design, synthesis and antifungal/insecticidal evaluation of novel cinnamide derivatives” (2011).
≈ marks a conversion by molar mass, not a printed value.

Legend:
Format in all cases: functional
Botrytis cinerea = assay: Antifungal activity against Botryotinia fuckeliana assessed as inhibition of mycelium growth at 50 ug/ml relative to control
Summary of the method: (§1)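 Mycelial growth inhibition on mycelial disks, compared with untreated control, using colony diameters: (control − treatment)/(control − disk diameter) × 100. Run twice, four replicates each.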

Cytospora mali = assay: Antifungal activity against Valsa mali assessed as inhibition of mycelium growth at 50 ug/ml relative to control; summary of the method: as §1
[1] = test system: Bursaphelenchus xylophilus; assay: Nematicidal activity against Bursaphelenchus xylophilus assessed as mortality at 200 mg/L after 24 hr relative to control
Summary of the method: (§2)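 Compounds dissolved in acetone and diluted with distilled water to a 200 mg L-1 working solution. Distilled water served as blank, triplicate. Mortality counted at 24, 48 and 72 h, then corrected against the negative control with Abbott's formula.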

Rhizoctonia solani = assay: Antifungal activity against Rhizoctonia solani assessed as inhibition of mycelium growth at 50 ug/ml relative to control; summary of the method: as §1
[2] = test system: Colletotrichum lindemuthianum; assay: Antifungal activity against Colletotrichum lindemuthianum assessed as inhibition of mycelium growth at 50 ug/ml relative to control; summary of the method: as §1
[3] = test system: Bursaphelenchus xylophilus; assay: Nematicidal activity against Bursaphelenchus xylophilus assessed as mortality at 200 mg/L after 48 hr relative to control; summary of the method: as §2
Phytophthora nicotianae = assay: Antifungal activity against Phytophthora parasitica assessed as inhibition of mycelium growth at 50 ug/ml relative to control; summary of the method: as §1
Sclerotinia sclerotiorum = assay: Antifungal activity against Sclerotinia sclerotiorum assessed as inhibition of mycelium growth at 50 ug/ml relative to control; summary of the method: as §1
[4] = test system: Bursaphelenchus xylophilus; assay: Nematicidal activity against Bursaphelenchus xylophilus assessed as mortality at 200 mg/L after 72 hr relative to control; summary of the method: as §2
[5] = test system: Bursaphelenchus xylophilus; assay: Nematicidal activity against Bursaphelenchus xylophilus assessed as mortality after 48 hr; details: read-out: LD50 (the source's name)
[6] = test system: Bursaphelenchus xylophilus; assay: Nematicidal activity against Bursaphelenchus xylophilus assessed as mortality after 24 hr; details: read-out: LD50 (the source's name)
[7] = test system: Bursaphelenchus xylophilus; assay: Nematicidal activity against Bursaphelenchus xylophilus assessed as mortality after 72 hr; details: read-out: LD50 (the source's name)

| SMILES | inhibition at 50 µg/mL (Botrytis cinerea) | inhibition at 50 µg/mL (Cytospora mali) | Activity [1] | inhibition at 50 µg/mL (Rhizoctonia solani) | inhibition at 50 µg/mL [2] | Activity [3] | inhibition at 50 µg/mL (Phytophthora nicotianae) | inhibition at 50 µg/mL (Sclerotinia sclerotiorum) | Activity [4] | LC50 [5] | LC50 [6] | LC50 [7] |
| --- | --- | --- | --- | --- | --- | --- | --- | --- | --- | --- | --- | --- |
| Cc1ccc(/C(=C/C(=O)NCCc2ccc(O)cc2)c2ccnc(Cl)c2)cc1C | 54% | -6.3% | 3.97% | 91% | 35.8% | 14.86% | -18.5% | 44% | 23.99% |  |  |  |
| COc1ccc(CCNC(=O)/C=C(\c2ccncc2)c2ccc(C)c(C)c2)cc1OC | 52% | 68% | 13.65% | 5.81% | 28.4% | 16.33% | -14.5% | 11% | 19.29% |  |  |  |
| Cc1ccc(/C(=C/C(=O)NCCc2ccc(O)cc2)c2ccnc(Cl)c2)cc1 | 33% | 29% | 7.56% | 72.9% | 16.4% | 12.65% | -18.5% | 29% | 14.2% |  |  |  |
| COc1ccc(CCNC(=O)/C=C(\c2ccnc(Cl)c2)c2ccc(C)c(C)c2)cc1OC | 33% | 36% | 8.63% | 23.8% | 23.9% | 17.81% | 14.2% | 28% | 21.64% |  |  |  |
| COc1ccc(CCNC(=O)/C=C(/c2ccc(C)cc2)c2ccnc(Cl)c2)cc1OC | 59% | 42% | 13.29% | 82.6% | 55.2% | 38.45% | 0% | 42% | 43.97% | 178 µg/mL (≈ 409 µM) | 305 µg/mL (≈ 699 µM) | 126 µg/mL (≈ 289 µM) |
| N#Cc1c(Cl)c(Cl)c(Cl)c(C#N)c1Cl [CHLOROTHALONIL] | 95% | 88% |  | 75.5% |  |  | 63.7% | 70% |  |  |  |  |
| COC(=O)Nc1nc2ccccc2[nH]1 [CARBENDAZIM] | 38% | 100% |  | 100% | 82.1% |  | 14.5% | 100% |  |  |  |  |
| Cc1ccc(/C(=C/C(=O)NCCc2ccccc2)c2ccnc(Cl)c2)c(C)c1 | 43% | 31% | 22.97% | 4.52% | 47% | 24.44% | 11.3% | 24% | 27.91% |  |  |  |
| Cc1ccc(/C(=C/C(=O)NCCc2ccccc2)c2ccncc2)cc1C | 15% | 18% | 28.7% | 3.87% | 17.2% | 47.67% | -9.68% | 2.7% | 49.07% |  |  |  |
| Cc1ccc(/C(=C/C(=O)NCCc2ccc(O)cc2)c2ccncc2)cc1 | 47% | -2.3% | 8.27% | 10.3% | 28.4% | 16.7% | -17.7% | 5.3% | 19.29% |  |  |  |
| COc1ccc(CCNC(=O)/C=C(/c2ccc(C(C)(C)C)cc2)c2ccnc(Cl)c2)cc1OC | 48% | 18% | 4.33% | 14.8% | 22.4% | 38.82% | -8.06% | 53% | 45.15% |  |  |  |
| Cc1ccc(/C(=C/C(=O)NCCc2ccccc2)c2ccnc(Cl)c2)cc1C | 67% | 52% | 14.73% | 76.8% | 56% | 21.49% | 1.61% | 72% | 45.15% | 315 µg/mL (≈ 805 µM) | 430 µg/mL (≈ 1100 µM) | 252 µg/mL (≈ 646 µM) |
| CC(C)(C)c1ccc(/C(=C/C(=O)NCCc2ccc(O)cc2)c2ccnc(Cl)c2)cc1 | 50% | -7.8% | 21.17% | 9.03% | 39.5% | 27.76% | -13.7% | 29% | 31.44% |  |  |  |
| CN(/C=C\c1ccccc1)C(=O)/C=C/c1ccccc1 [LANSIUMAMIDE B] |  |  | 100% |  |  | 100% |  |  | 100% | 6.36 µg/mL (≈ 24.2 µM) | 8.38 µg/mL (≈ 31.8 µM) | 5.38 µg/mL (≈ 20.4 µM) |
| Cc1ccc(/C(=C/C(=O)NCCc2ccc(O)cc2)c2ccncc2)cc1C | 64% | -2.3% | 11.86% | 16.1% | 38.8% | 22.6% | 14.5% | 27% | 32.22% |  |  |  |
| Cc1ccc(/C(=C/C(=O)NCCc2ccccc2)c2ccnc(Cl)c2)cc1 | 44% | 48% | 15.8% | 93.9% | 59.7% | 28.13% | 24.4% | 37% | 35.35% |  |  |  |
| COc1ccc(/C(=C/C(=O)NCCc2ccccc2)c2ccnc(Cl)c2)cc1 | 55% | -6.3% | 13.65% | 13.6% | 43.3% | 38.82% | -2.42% | 42% | 42.01% |  |  |  |
| Cc1ccc(/C(=C/C(=O)NCCc2ccccc2)c2ccncc2)cc1 | 43% | 36% | 9.34% | 15.5% | 32.8% | 14.86% | -17.7% | 16% | 18.11% |  |  |  |
| CCc1ccc(/C(=C/C(=O)NCCc2ccc(O)cc2)c2ccnc(Cl)c2)cc1 | 37% | 24% | 14.73% | 67.7% | 24.6% | 33.6% | 28.2% | 17% | 43.97% |  |  |  |
| CCc1ccc(/C(=C/C(=O)NCCc2ccccc2)c2ccncc2)cc1 | 48% | 30% | 7.56% | 9.68% | 37.3% | 8.23% | 5.65% | 45% | 8.71% |  |  |  |
| COc1ccc(CCNC(=O)/C=C(\c2ccnc(Cl)c2)c2ccc(C)cc2C)cc1OC | 40% | 29% | 19.02% | 35.5% | 42.5% | 34.02% | 22.6% | 68% | 38.09% |  |  |  |
| CCc1ccc(/C(=C/C(=O)NCCc2ccccc2)c2ccnc(Cl)c2)cc1 | 50% | 20% | 17.95% | 22.4% | 34.3% | 26.29% | 26.8% | 44% | 67.87% | 174 µg/mL (≈ 445 µM) | 301 µg/mL (≈ 769 µM) | 114 µg/mL (≈ 291 µM) |
| CO/C=C(/C(=O)OC)c1ccccc1Oc1cc(Oc2ccccc2C#N)ncn1 [AZOXYSTROBIN] | 80% | 92% |  | 89% |  |  | 37.9% | 100% |  |  |  |  |
| CC(C)(C)c1ccc(/C(=C/C(=O)N2CCOCC2)c2ccnc(Cl)c2)cc1 [PYRIMORPH] |  |  |  | 97.2% |  |  |  | 79% |  |  |  |  |
| Cc1ccc(/C(=C/C(=O)NCCc2ccc(O)cc2)c2ccnc(Cl)c2)c(C)c1 | 38% | 26% | 12.22% | 13.6% | 21.6% | 44.71% | -25% | 27% | 54.16% |  |  |  |
